Screening results from PubChem.
ALR H2O2 inh = human ALR oxidase inhibition via reduced H2O2; hit rate 3.8% among 290,000; inhibition, % (no concentration beside the values); purified ALR, DTT oxidation, H2O2 HRP-luminol luminescence; AID 485317;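 active = mean replicate inhibition above about 79%, with every replicate also reaching it, limit read from the data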
Target sequence (P55789 whole entry, looked up): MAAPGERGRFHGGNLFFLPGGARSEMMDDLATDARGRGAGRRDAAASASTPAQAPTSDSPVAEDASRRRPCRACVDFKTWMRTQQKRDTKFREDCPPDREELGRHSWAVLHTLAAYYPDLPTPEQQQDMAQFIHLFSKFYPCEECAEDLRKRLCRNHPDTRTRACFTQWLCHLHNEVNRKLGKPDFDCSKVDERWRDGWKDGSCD
T cell modulator = modulates CD8 T cell binding to vesicles. response (vesicle binding), % at 7 µM. hit rate 0.068% among 330,000. 2C CD8+ T cell-vesicle binding, flow cytometry; stronger effect = lower value;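 active = response, share of CD8 T cells binding vesicles, and their 90th percentile fluorescence all below set limits, cut at about 80% in these data, passing the limit was not always enough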;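 also: values below 100% mean blocked vesicle binding to the CD8+ T cells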
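Read-out – percent CD8+ FL2 mean versus row control · System – murine 2C transgenic CD8+ T lymphocytes · Times – 1.5 h cell–vesicle binding at 37 °C, then 20 min icy labelling · Control set – naked vesicles low, QL9 vesicles with vehicle high · Detection – cytometric PE anti-B7-1 and Alexa647 anti-CD8 signals after 1% paraformaldehyde fixation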
Glyco luc inh = N-linked glycosylation inhibition | D54 ERlucT glycosylation luciferase reporter, 24 h; percent of 100 nM tunicamycin response | reporter increase, % at 12.5 µM | hit rate 0.23% among 360,000 | AID 588692;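 active = mean luciferase reporter signal, scaled so untreated is 0 and the glycosylation-blocking control 100, at or above a set limit in every replicate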;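 also: luciferase carries N-glycosylation sites so blocking glycosylation raises the light; 0% = median of neutral control wells and 100% = median of 100 nM tunicamycin wells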
Numbers without * were called inactive; i = inactive; / = no result given. The entries come from a sample that favours hits as a whole.

SMILES	ALR H2O2 inh	T cell modulator	Glyco luc inh
CC(C)NC(=O)C1(C)Cc2c(-c3ccc(N(C)C)cc3)ccnc2O1 (configuration not stated)	/	/	-1.2
O=C(O)/C=C\C(=O)Nc1ccccc1C(=O)N1CCN(c2ccc(Cl)cc2)CC1	21.6	138.1	-2.1
CC(C)(C)c1cc(C(=O)N/N=C/c2ccc(O)cc2)n(-c2ccccc2)n1	93.7*	402.4	-1.1
CC1SC(=S)N(c2ccc(N(C)C)cc2)C1=O (configuration not stated)	98.7*	212.5	1.3
CCC(c1nnnn1Cc1ccc2c(c1)OCO2)N1CCN(c2ccccc2)CC1 (configuration not stated)	90.1*	195.8	-3.3
O=C(c1nc2ccccn2c1CN1CCCC(OCc2ccccc2)C1)N1CCCC1 (configuration not stated)	10.0	274.5	-0.4
O=C(N/N=C\C=C\c1ccc([N+](=O)[O-])o1)c1cccs1	-22.2	180.5	40.9*
CC1(C)Oc2ccc(C(=O)Nc3ccccc3)cc2N(CC#N)C1=O	-0.3	160.3	0.7
COCCN(CC(=O)Nc1cccc(C)c1C)C(=O)c1cc(-c2ccncc2)nc2ccccc12	1.6	224.0	1.0
CC1(C)CC(=O)C(=Cc2cn(CCC#N)nc2-c2ccc(Cl)cc2)C(=O)C1	12.5	402.5	0.3
NS(=O)(=O)c1ccc(NC(=O)CSc2n[nH]c(=O)n2C2CC2)cc1	-33.4	204.7	4.4
Nc1ccccc1C(=O)NNc1c2ccccc2nc2ccccc12	98.2*	176.1	-0.4
OCC[C@@H]1C[C@H](O)[C@@H](O)[C@@]2(OCCCc3cc(C(F)(F)F)ccc32)O1	/	/	1.0
O=C(O)/C=C/C(=O)Nc1ccc(-c2ccccc2)cc1	98.2*	234.5	0.5
O=[N+]([O-])c1cccc(/C=N/n2c(C3CCCCC3)n[nH]c2=S)c1	2.7	250.1	-0.1
COc1cc(/C=N/Nc2nc3ccccc3[nH]2)ccc1O	99.8*	252.8	-6.1
O=C(O)c1cccc(-c2nc3ccccc3[nH]2)c1	/	274.5	-2.7
COCc1cc(=O)n2[nH]c(C)c(-c3ccc(Cl)cc3)c2n1	/	/	1.9
CC(C)CCN1CCN(Cc2cccc(C(F)(F)F)c2)CC1CCO (configuration not stated)	-12.7	424.7	3.1
COc1ccc(CCN2CC(C(=O)NCCc3ccccn3)CCC2=O)cc1 (configuration not stated)	-2.5	859.1	1.0
CC(C)C(=O)N1CCC1(C)C(=O)Nc1ccc(-n2cncn2)cc1 (configuration not stated)	/	/	1.3
CCOC(=O)CSC1=NC(=O)/C(=C\c2ccc(OC(C)=O)cc2)S1	99.9*	471.3	-1.4
Cc1nc(NC(=O)CCc2ccccc2)sc1C	72.4	480.3	-1.3
COC(=O)C1(O)CC(C(C)C)=NN1C(=O)c1ccccc1 (configuration not stated)	25.4	638.3	1.1
Cc1ccc(CNc2ncc(-c3ccccc3)n2C)o1	98.2*	376.6	-0.4
SMILES	ALR H2O2 inh	T cell modulator	Glyco luc inh
CC(C)NC(=S)N/N=C/c1ccc(N2CCOCC2)cc1	98.8*	210.5	-1.0
COc1ccc(Cl)cc1NC(=O)C1CC(c2ccccc2Cl)=NO1 (configuration not stated)	/	/	2.4
O=C(Nc1ccc(Oc2c(F)c(F)c(F)c(F)c2F)cc1)OC1CCN2Cc3ccccc3N=C12 (configuration not stated)	-7.5	822.7	29.4*
COc1ccc(Oc2nc(-c3ccccn3)ncc2OC)cc1	1.4	129.9	0.0
O=C(Nc1ccccc1)OCC1COC(c2ccccc2)(c2ccccc2)O1 (configuration not stated)	/	/	-2.3
CCCc1nnc(SCC(=O)Nc2ccc(OC)cc2)o1	-12.5	617.5	-0.2
CN1CCN(C(=O)c2ccc3c(c2)N(Cc2ccccc2)CCS3)CC1	98.5*	440.1	4.1
O=C(/C=C/Nc1ccccc1)c1ccccc1	-0.9	286.0	-18.7
O=C(CC[C@H]1O[C@@H](n2cnc3c(NC(=O)c4ccccc4)ncnc32)[C@H](O)[C@@H]1O)NCc1ccc2c(c1)OCO2	/	/	2.7
COc1ccc(Cl)cc1NC(=O)CN1CCc2ccccc21	-9.2	103.6	-1.6
CN(C)c1ccc(/C=C/C(=O)c2ccc3c(c2)OCO3)cc1	98.9*	625.8	11.5
CCOC(=O)Cc1ccc(Nc2nc(NCCOC)nc3ccsc23)cc1	/	/	-1.3
Cc1cnc(SCCc2ccncc2)nc1C	98.6*	256.5	/
C#CCOc1ccc(/C=C2/C(=O)NN(c3ccc(F)cc3)C2=O)cc1OC	97.5*	156.4	3.3
COc1cc(/C=C(\CC(=O)O)c2nc3ccccc3s2)cc(OC)c1O	99.5*	237.7	4.3
Cc1ccn2cc(CCNC(=O)C3CC=CCC3C(=O)O)nc2c1 (configuration not stated)	-5.9	467.5	3.0
O=C1NC(=O)C2(C=C(c3ccccc3)C(O)(c3ccccc3)C2)N1 (configuration not stated)	/	/	2.5
Cc1ccc(CN(C)C(=O)CSc2nnc3n2CCCCC3)c(C)c1	/	331.6	-0.3
C=CCOc1ccc(C=CC(=O)c2c(O)c(OC)c(OC)c(OC)c2OC)cc1	/	/	9.0
CCCN1C(=O)c2cc(C(=O)O)ccc2C1O (configuration not stated)	-16.7	541.1	-0.6
Cc1ccc(C)c(S(=O)(=O)Nc2cc3c4c(c2)CCC(=O)N4CCC3)c1	2.1	731.3	3.8
COC(=O)CSc1nc2c(c(-c3ccc(C)o3)c1C#N)CCCC2	-5.5	578.0	-0.4
Cc1ccccc1-n1c(-c2ccc(=O)[nH]n2)n[nH]c1=S	17.1	564.8	2.4
COc1cc(Br)cc(C(c2c(C)n(C)n(-c3ccccc3)c2=O)c2c(C)n(C)n(-c3ccccc3)c2=O)c1O	5.0	160.5	-0.9
CCN(CC)S(=O)(=O)c1ccc(Cl)c(NC(=O)COC(=O)C2CCCCC2)c1	-4.3	0.0*	-1.8
SMILES	ALR H2O2 inh	T cell modulator	Glyco luc inh
CC(=O)Nc1cccc(NC(=O)CSc2nccn2Cc2ccccc2)c1	24.0	551.4	-1.7
Nc1ccc2nc(C3CCCCC3)[nH]c2c1	99.3*	429.8	0.7
COC(=O)c1ccc(CSc2n[nH]c(=S)s2)o1	91.8*	269.7	-1.1
CN(C(=O)CSCC(=O)Nc1ccc(Cl)cc1)C1CCCCC1	-4.7	368.7	-0.2
CCOC(=O)c1c(NC(=O)COc2cccc3c2CCN(C)C3=O)sc2c1CCC2	87.3*	302.7	-6.1
COc1cccc(CNc2ccc3c(c2)ncn3C(C)C)c1OC	91.9*	561.0	-4.2
COc1cc(NS(=O)(=O)c2ccc(NC(=S)Nc3ccccc3)cc2)nc(OC)n1	/	116.2	2.4
CCN(CC)C(=O)CSc1ncnc2c1nnn2-c1ccc(F)cc1	-0.5	412.8	-1.4
CC(=O)NCc1ccc(S(=O)(=O)N/N=C/c2ccc(Br)cc2)cc1	7.0	202.4	1.4
CNC(=O)COC(=O)c1cccc(S(=O)(=O)N2CCN(c3ccc(F)cc3)CC2)c1	/	415.1	-1.9
CC(C)Cn1c(=S)[nH]c2ccccc2c1=O	-0.3	i	2.2
Cc1cc(C)nc(SCc2ccc(C(=O)N/N=C/c3ccccc3C(=O)O)cc2)n1	91.1*	394.1	-2.5
O=C1CCCCN1CCC(=O)N1CCCC(Nc2ccccc2)C1 (configuration not stated)	4.3	282.2	1.6
